Data set [1] has as its target T1, Serine/threonine-protein kinase 17A (Homo sapiens, UniProt Q9UEE5).
T1 sequence (Q9UEE5 whole entry): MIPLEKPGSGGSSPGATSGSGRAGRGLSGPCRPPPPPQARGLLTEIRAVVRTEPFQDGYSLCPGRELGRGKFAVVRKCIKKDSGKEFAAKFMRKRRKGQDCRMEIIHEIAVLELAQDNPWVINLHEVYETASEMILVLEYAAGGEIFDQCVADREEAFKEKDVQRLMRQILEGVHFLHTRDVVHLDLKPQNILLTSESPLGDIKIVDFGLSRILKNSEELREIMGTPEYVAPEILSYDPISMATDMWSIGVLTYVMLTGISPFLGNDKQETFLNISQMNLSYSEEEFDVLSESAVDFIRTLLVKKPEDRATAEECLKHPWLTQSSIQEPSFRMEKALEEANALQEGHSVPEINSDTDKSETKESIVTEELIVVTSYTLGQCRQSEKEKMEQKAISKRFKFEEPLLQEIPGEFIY
Briefly: Displacement of tracer K9 from NLuc fused DRAK1 (unknown origin) expressed in HEK293 cells by NanoBRET assay. The class given is cell-based. In general terms: In BRET a luciferase serves as donor, and the signal depends on an acceptor being close.

Data set [2] concerns the target T2, Serine/threonine-protein kinase TBK1 (Homo sapiens, UniProt Q9UHD2).
T2 sequence (Q9UHD2 whole entry): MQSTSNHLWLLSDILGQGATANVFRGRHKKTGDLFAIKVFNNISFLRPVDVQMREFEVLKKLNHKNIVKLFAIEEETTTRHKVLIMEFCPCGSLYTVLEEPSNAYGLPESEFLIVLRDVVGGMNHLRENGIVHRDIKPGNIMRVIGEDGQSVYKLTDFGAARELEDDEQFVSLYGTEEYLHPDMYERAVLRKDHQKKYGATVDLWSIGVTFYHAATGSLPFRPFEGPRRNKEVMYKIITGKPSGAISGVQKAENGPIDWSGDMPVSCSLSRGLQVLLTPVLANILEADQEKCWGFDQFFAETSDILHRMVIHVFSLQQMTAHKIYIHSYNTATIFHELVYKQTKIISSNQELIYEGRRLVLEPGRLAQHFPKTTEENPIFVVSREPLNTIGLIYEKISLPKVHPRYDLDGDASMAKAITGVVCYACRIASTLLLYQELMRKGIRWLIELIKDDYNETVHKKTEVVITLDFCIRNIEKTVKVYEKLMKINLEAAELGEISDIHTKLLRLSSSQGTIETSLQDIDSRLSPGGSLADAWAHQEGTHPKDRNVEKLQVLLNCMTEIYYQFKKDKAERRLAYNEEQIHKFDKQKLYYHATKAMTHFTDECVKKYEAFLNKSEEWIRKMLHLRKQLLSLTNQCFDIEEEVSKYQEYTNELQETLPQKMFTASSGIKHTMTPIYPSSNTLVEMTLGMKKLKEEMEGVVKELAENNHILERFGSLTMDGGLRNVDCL
Briefly: Displacement of tracer K5 from NLuc fused TBK1 (unknown origin) expressed in HEK293 cells by NanoBRET assay. It is filed as cell-based. An outline of the steps: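 HEK293 cells grown in DMEM with 10% FBS at 37 °C, 5% CO2. NanoBRET assay run in dose–response per manufacturer's protocol with tracer K-5 at 0.5 μM. SEM calculated for assays run more than once.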

In data set [3] the target is T3, NUAK family SNF1-like kinase 1 (Homo sapiens, UniProt O60285).
T3 sequence (O60285 whole entry): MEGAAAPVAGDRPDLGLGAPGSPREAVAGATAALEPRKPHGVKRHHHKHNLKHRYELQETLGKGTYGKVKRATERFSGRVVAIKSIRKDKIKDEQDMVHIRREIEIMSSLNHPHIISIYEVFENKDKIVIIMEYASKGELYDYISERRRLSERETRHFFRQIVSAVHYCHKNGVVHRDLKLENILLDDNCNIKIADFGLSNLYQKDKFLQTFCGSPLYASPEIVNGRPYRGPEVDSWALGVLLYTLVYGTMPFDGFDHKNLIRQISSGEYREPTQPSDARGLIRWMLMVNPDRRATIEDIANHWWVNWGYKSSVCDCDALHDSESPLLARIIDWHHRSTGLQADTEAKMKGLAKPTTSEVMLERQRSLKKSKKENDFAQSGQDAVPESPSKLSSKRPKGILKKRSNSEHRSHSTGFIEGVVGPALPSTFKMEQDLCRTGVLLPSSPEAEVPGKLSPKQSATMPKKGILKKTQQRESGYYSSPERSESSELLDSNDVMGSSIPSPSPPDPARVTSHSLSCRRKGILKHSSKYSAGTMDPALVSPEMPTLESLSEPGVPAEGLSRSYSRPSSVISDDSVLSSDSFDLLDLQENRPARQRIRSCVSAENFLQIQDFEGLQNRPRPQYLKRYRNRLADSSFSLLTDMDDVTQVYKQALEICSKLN
Briefly: Inhibition of recombinant human ARK5 (2 to end residues) using KKKVSRSGLYRSPSMPENLNRPR as substrate incubated for 40 mins in presence of [gamma-33ATP] by scintillation counting based radiometry assay. An outline of the steps: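 Eurofins radiometric enzymatic assay with ATP at Km for each kinase. IC50 was derived from a 9-point dose–response curve run in duplicate.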

Data set [4] is described as follows: Kinetic solubility of compound in PBS at pH 7.4 incubated for 24 hrs by chemiluminscent nitrogen detection method. The class given is physicochemical. Particulars: buffer, pH 7.4, 24 h. An outline of the steps:
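Filtrates were quantified by total chemiluminescent nitrogen determination against a calibration curve, with correction for background nitrogen from DMSO and medium.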

The target in data set [5] is Tyrosine-protein kinase JAK2 (Homo sapiens) (UniProt O60674). Nature of the data set: Inhibition of recombinant human JAK2 (808 to end residues) using KTFCGTPEYLAPEVRREPRILSEEEQEMFRDFDYIADWC as substrate at 1 uM incubated for 40 mins in presence of [gamma-33P-ATP] by radiometric scintillation assay relative to control. An outline of the steps:
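Eurofins radiometric kinase assay with ATP at Km for each kinase. Compound was tested at a single 1 μM concentration in duplicate, and the result is reported as percent of control.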

Data set [6] deals with High affinity nerve growth factor receptor (Homo sapiens, UniProt P04629). Briefly: Inhibition of human TrkA (440 to end residues) using KKKSPGEYVNIEFG as substrate measured after 40 mins in presence of [gamma33P]ATP by scintillation counting method. An outline of the steps:
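Eurofins radiometric kinase assay run at ATP equal to Km for each kinase. 9-point dose–response in duplicate gives the IC50.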

pIC50: −log10 of the molar value.

Sequence of Tyrosine-protein kinase JAK2 (Homo sapiens) (O60674 whole entry): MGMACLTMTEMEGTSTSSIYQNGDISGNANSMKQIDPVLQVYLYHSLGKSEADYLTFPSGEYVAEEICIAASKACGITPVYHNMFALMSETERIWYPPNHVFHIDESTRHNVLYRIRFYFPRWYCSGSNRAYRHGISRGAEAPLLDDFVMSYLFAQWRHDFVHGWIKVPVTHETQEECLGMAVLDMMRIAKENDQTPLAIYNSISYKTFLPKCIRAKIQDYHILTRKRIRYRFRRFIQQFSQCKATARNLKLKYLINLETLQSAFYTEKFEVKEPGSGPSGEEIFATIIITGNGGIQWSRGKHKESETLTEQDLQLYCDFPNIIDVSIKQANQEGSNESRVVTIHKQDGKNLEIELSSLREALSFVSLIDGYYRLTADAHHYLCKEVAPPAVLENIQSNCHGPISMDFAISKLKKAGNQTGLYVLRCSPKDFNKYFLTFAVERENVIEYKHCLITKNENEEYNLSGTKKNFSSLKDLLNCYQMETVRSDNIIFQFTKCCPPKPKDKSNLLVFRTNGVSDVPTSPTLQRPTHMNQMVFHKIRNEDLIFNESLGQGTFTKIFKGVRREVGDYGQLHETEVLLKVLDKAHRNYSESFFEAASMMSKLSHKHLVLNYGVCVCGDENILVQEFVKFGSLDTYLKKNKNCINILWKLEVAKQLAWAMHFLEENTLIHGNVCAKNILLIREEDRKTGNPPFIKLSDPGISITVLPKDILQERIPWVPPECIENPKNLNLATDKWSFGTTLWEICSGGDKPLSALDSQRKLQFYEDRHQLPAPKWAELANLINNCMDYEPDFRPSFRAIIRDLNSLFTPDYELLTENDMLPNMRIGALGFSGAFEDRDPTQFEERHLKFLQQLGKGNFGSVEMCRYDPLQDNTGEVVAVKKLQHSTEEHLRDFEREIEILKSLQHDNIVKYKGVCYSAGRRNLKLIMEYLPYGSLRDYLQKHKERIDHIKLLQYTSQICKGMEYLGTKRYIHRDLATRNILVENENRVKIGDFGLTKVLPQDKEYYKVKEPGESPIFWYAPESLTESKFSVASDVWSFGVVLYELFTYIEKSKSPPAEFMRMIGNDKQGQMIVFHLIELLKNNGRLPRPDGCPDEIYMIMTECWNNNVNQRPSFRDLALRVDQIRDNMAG
Sequence of High affinity nerve growth factor receptor (P04629 whole entry): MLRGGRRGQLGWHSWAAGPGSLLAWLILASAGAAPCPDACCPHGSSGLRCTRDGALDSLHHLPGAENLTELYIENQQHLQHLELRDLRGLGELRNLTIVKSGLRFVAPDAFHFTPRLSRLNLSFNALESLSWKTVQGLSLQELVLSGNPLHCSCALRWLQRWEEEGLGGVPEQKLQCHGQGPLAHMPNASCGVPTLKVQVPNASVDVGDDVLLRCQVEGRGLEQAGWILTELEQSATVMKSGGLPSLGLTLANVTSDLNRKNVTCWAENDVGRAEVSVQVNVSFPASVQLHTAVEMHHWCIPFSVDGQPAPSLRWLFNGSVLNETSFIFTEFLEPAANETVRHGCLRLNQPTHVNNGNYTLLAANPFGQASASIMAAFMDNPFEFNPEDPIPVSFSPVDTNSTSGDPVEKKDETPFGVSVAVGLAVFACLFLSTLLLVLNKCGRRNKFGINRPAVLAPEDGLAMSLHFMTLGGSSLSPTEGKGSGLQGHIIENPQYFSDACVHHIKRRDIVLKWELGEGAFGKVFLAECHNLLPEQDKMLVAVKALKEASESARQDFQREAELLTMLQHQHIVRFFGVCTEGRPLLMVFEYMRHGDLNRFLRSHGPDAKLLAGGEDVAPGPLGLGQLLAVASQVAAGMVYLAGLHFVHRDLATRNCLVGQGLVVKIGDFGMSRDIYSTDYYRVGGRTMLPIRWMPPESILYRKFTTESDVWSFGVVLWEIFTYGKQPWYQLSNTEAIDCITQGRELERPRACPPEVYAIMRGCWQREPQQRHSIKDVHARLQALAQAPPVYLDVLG

In general, pIC50 refers to the negative decadic logarithm of the IC50, by convention in mol/L. For `c1cc(CN2CCOCC2)cc(Nc2nccc(NCCc3cnc[nH]3)n2)c1`, the pIC50 was < 5.00 in data set [1], < 5.00 in data set [2] and 6.75 in data set [3]. Also, the Kinetic solubility in data set [4] was 200 µM. In addition, the % control in data set [5] was found to be 81%.

In the case of `NS(=O)(=O)c1ccc(CNc2nc(Nc3cccc(CN4CCOCC4)c3)ncc2Br)cc1`, the pIC50 in data set [6] is 6.80; in data set [1] it was < 5.00; in data set [2], < 5.00; in data set [3], 6.77. Besides, the Kinetic solubility in data set [4] is 4.7 µM. Besides, in data set [5], the % control turned out to be 3%.

For the compound `NS(=O)(=O)c1ccc(CNc2nc(Nc3cccc(CN4CCOCC4)c3)ncc2C2CC2)cc1`, the pIC50 in data set [6] was 6.82; in data set [1], < 5.00; in data set [2], 5.69. In data set [4], this compound came in with a Kinetic_solubility of 118.7 µM. Also, in data set [5], the % control came to 87%.

On to `NS(=O)(=O)c1ccc(CNc2nc(Nc3cccc(NC(=O)N4CCCC4)c3)ncc2Br)cc1`, for which the pIC50 in data set [6] is 6.55; in data set [1], < 5.00; in data set [2], 5.21; in data set [3] it was 6.50. In data set [4], this compound registered a Kinetic_solubility of 20 µM. Also, the % control in data set [5] was found to be 12%.

The values are drawn from ChEMBL document CHEMBL5046221, “Identification of Pyrimidine-Based Lead Compounds for Understudied Kinases Implicated in Driving Neurodegeneration” (J Med Chem, 2022).
